# Rtt109 HAT inh – inhibitors of Candida albicans Rtt109/Vps75 histone acetyltransferase. Q5AAJ8. purified Rtt109/Vps75, ThioGlo CoA-SH fluorescence, 4 h. inhibition, % at 34.9 µM. hit rate 0.16% among 330,000. AID 540336;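 active = inhibition of at least 50% in every replicate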
# FAS-TE inh – inhibitors of human fatty acid synthase thioesterase domain; P49327; recombinant FAS-TE, OMFH fluorogenic substrate, fluorescence endpoint; inhibition, % at 15 µM; hit rate 0.67% among 360,000;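 active = compounds whose normalised, plate-corrected inhibition of enzyme fluorescence in the single-dose primary screen is 50% or more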;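 also: 0% = DMSO with enzyme and 100% = substrate without enzyme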
# HDAC3 inh – inhibitors of human histone deacetylase 3; hit rate 0.15% among 320,000; O15379; AID 2718; recombinant HDAC3, fluorogenic peptide/trypsin coupled, fluorescence; inhibition, % at 8.3 µM; in the data active = inhibition above about 26%, passing the limit was not always enough
# ALR H2O2 inh – inhibitors of human sulfhydryl oxidase ALR; P55789; purified ALR, DTT oxidation, H2O2 HRP-luminol luminescence; inhibition, % (test concentration not listed); hit rate 3.8% among 290,000;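 active = mean replicate inhibition above about 79%, with every replicate also reaching it, limit read from the data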
# UCH37 DUB inh – blocks the human deubiquitinase UCH37. purified proteasome/UCH37, Ub-AMC cleavage fluorescence. inhibition, % (no concentration beside the values). hit rate 0.33% among 330,000. AID 588478;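 active = mean inhibition over replicate wells above about 20%, limit read from the data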;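 also: 0% = compound-free wells with enzyme and 100% = wells lacking proteasome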
#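 Reagent: Ub-AMC substrate; assay system: Proteasome-associated human UCH37 deubiquitinase; controls: no-proteasome and no-compound wells; read-out: % inhibition of Ub-AMC cleavage fluorescence; timing: 30 min preincubation with enzyme, 25 min cleavage at room temperature; signal: AMC fluorescence from Ub-AMC cleavage, excitation 355 nm, emission 460 nm; buffer or medium: Tris-HCl pH 7.4 plus ovalbumin, ATP-MgCl2, DTT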
# PfM18AAP inh – blocks P. falciparum M18 aspartyl aminopeptidase; recombinant PfM18AAP, H-Glu-NHMec fluorogenic cleavage; AID 1822; hit rate 1.2% among 290,000; inhibition, % at 7.35 µM;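 active = inhibition above the campaign mean inhibition over all tested compounds plus 3 SD, cut at about 28% in these data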;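 also: 0% = plate median of test compound wells and 100% = 2 mM ZnCl2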
# FAS-TE conf – confirmation of human fatty acid synthase thioesterase inhibitors; inhibition, % at 15 µM; shares compounds with FAS-TE inh; hit rate 45% among 2,300; recombinant FAS-TE, OMFH fluorogenic substrate, fluorescence;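 active = compounds inhibiting the enzyme by at least 50% at 15 µM in any one of the replicates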;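 also: 0% = enzyme with DMSO only and 100% = wells lacking enzyme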
# Starred values were filed as active, the others as inactive; · = no result given. Most compounds without a hit are left out; they make up all but 4.6% or so of the library.
SMILES,Rtt109 HAT inh,FAS-TE inh,HDAC3 inh,ALR H2O2 inh,UCH37 DUB inh,PfM18AAP inh,FAS-TE conf
C=CCn1c(SCc2cc([N+](=O)[O-])cc3c2OCOC3)nc2cc(C(=O)O)ccc2c1=O,5,83*,7,20,9,-8,77*
O=C(COC(=O)c1cc([N+](=O)[O-])ccc1N1CCOCC1)Nc1c(Cl)cccc1C(F)(F)F,22,65*,3,26,0,-8,62*
O=C(NC(C(=O)NN=Cc1ccncc1)c1n[nH]c(=O)c2ccccc12)c1ccccc1 (stereo unspecified),·,·,·,·,0,·,·
Cc1ccc(C(=O)CN(CCCC(N)=O)S(=O)(=O)c2ccc([N+](=O)[O-])cc2)cc1,-3,68*,6,-14,1,·,52*
CC(=O)c1ccc(-n2c(CCC(=O)O)ccc2-c2cccs2)cc1,5,-4,9,42,7,-20,·
Cc1cccc([C@@H]2[C@@H]3C(=O)N(Cc4ccccc4)C(=O)[C@@H]3[C@]3(CC(C)C)C(=O)N(c4cccc(F)c4)C(=O)N23)c1,13,72*,13,7,-1,·,26
COc1ccc(CNC(=O)/C=C/c2ccccc2[N+](=O)[O-])cc1,2,15,6,-1,4,2,·
CC[C@@]12C(=O)N(c3cccc(F)c3)C(=O)N1[C@H](c1cccc(C)c1)[C@@H]1C(=O)N(Cc3ccccc3)C(=O)[C@@H]12,1,16,1,1,6,-3,·
COc1ccc2c(c1)C(=O)N1[C@H]3c4cc(Cl)ccc4OC[C@@H]3[C@H](c3ccccc3)[C@]1(C)C(=O)N2,-10,64*,-7,1,1,·,45*
Cc1ccc(S(=O)(=O)N(C)C)cc1NC(=O)[C@H](Cc1ccccc1)N1C(=O)c2ccccc2C1=O,8,53*,·,·,-2,-6,30
COC(=O)c1ccccc1OCC(=O)N1CCN(c2ccc(F)cc2)CC1,14,-5,-6,36,4,-4,·
COc1cc(C=NNc2ccc3ccccc3c2)ccc1OC(=O)c1ccco1,·,·,·,·,-18,·,·
CCn1cc(C(=O)N2CCCC2)c(=O)c2cc(S(=O)(=O)N3CC(C)CC(C)C3)ccc21 (stereo unspecified),-18,-3,5,-2,4,-4,·
O=c1c2c3c(sc2ncn1N=Cc1ccc(Br)o1)CCCC3,·,·,·,·,0,·,·
O=C1OC(c2ccccc2)=NC12CC2c1ccc(Cl)cc1 (stereo unspecified),4,90*,1,42,5,-5,97*
CC(=NNC(=O)c1ccco1)c1cccc(NC(=O)c2ccc(C)s2)c1,·,·,·,·,3,·,·
CCOC(=O)NN=C1CCc2ccccc21,·,·,·,·,1,·,·
COc1ccc(C2=C(C=Nc3c(C)n(C)n(-c4ccccc4)c3=O)C(c3ccccc3C)c3ccccc3O2)cc1OC (stereo unspecified),-13,84*,1,-2,10,-11,28
COc1ccc(/C=N/NC(=O)C2C3CCCCC32C)cc1OC (stereo unspecified),-6,-2,·,-4,·,-3,·
COc1cccc(-n2ccnc2SCC(=O)Nc2ccccc2)c1,6,3,3,41,6,1,·
CC(=O)c1cccc(Nc2c3c(nc4ccccc24)CCC3)c1,-4,4,6,1,6,3,·
CN=C1S/C(=C\c2ccc(O)c(OC)c2)C(=O)N1C,·,-1,7,75,12,·,·
Cc1ccc2[nH]c(-c3cccc(F)c3)cc(=O)c2c1,4,-10,-2,-2,-3,-2,·
CCN1C(=O)[C@H]2[C@@H](c3ccc(-c4ccc(Cl)c(Cl)c4)c(OC)c3)N[C@@](Cc3ccccc3)(C(=O)OC)[C@H]2C1=O,-8,70*,4,-1,2,·,17
Cc1nn(-c2ccc([N+](=O)[O-])cc2)c2c1C(c1cccc(Br)c1)N1C(=N2)C(=O)Nc2ccccc21 (stereo unspecified),-2,70*,-2,1,4,-5,-37
COc1ccccc1/C=C/C=NNC(=O)CCn1nnc2ccccc21,·,·,·,·,4,·,·
